Experimental findings from PubChem BioAssay are described below.

Test [1] can be described thus: hit retest on RPL19A-GFP reporter strain – cell-based, S. cerevisiae, flow cytometry, cherry picks, mother/daughter gates, confirmation (AID 2270;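 active = GFP response below 50% of the DMSO control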). Conditions: 3 h, at 10 µM, stronger effect = lower value, 100 = same GFP as DMSO wells. In general terms: A flow cytometer gives signals particle by particle.
Test [2] in a line: yeast TOR pathway reporter LAP4-GFP change – cell-based, cherry picks, flow cytometry, mother/daughter gates, confirmation (AID 2271;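 active = GFP response above 150% of the DMSO control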;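 also: ratio of sample to DMSO plate mean so 100% equals DMSO level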). The conditions noted are these: S. cerevisiae LAP4-GFP strain, 3 h, at 10 µM, stronger effect = higher value, 100 means same as DMSO control. In a few lines:
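Material: Alexa Fluor 633-labelled Saccharomyces cerevisiae GFP-fusion strain, single-plex | Amount: Yeast cells seeded at OD600 of 0.2 | Buffer or medium: SC growth medium | Schedule: 3 h exposure, 30 °C | Measured by: HT flow cytometry, GFP fluorescence channel | Evaluation: % GFP response vs DMSO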

A short description of test [3]: TOR pathway reporter MEP2-GFP, retest of hits – S. cerevisiae, flow cytometry GFP, cherry picks, confirmation (AID 2272;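 active = GFP response above 150% of the DMSO control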;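 also: ratio of well signal to plate DMSO mean so 100% equals DMSO level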). The conditions noted are these: S. cerevisiae MEP2-GFP strain, 3 h, at 10 µM, stronger effect = higher value.
Test [4] can be described thus: yeast AGP1-GFP fluorescence change, single-dose – cell-based, flow cytometry, S. cerevisiae, cherry picks, confirmation (AID 2273).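 Also: median GFP channel fluorescence over the whole cell population gate.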 The conditions noted are these: S. cerevisiae AGP1-GFP strain, 3 h, at 10 µM.
Test [5] in a line: TOR pathway CIT2 reporter hit retest – S. cerevisiae, GFP fusion, cherry picks, mother/daughter gates, confirmation (AID 2274). The conditions noted are these: S. cerevisiae CIT2-GFP strain, flow cytometry, 3 h, at 10 µM, stronger effect = higher value.
Where [6] appears, read: measured here: daughter cell gate.
The mark [7] stands for this setting: measured here: mother cell gate.
The mark [8] stands for this setting: measured here: daughter cell gate response.
[9] abbreviates: measured here: mother cell gate response.

Activity calls are given as the source filed them.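 The calls were made as follows, unless noted: active = GFP response above 150% of the DMSO level; inconclusive = fewer than 70 events counted for a yeast strain; inactive = the rest.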

On to `Cc1cccc(CN2CCSc3sccc3C2=O)c1`, for which the GFP response vs DMSO in test [1] is 96.8% (inactive); in test [1] (setting [6]), 95.7%; in test [1] (setting [7]) it was 96.5%; in test [3] it was 131% (inactive). For the same compound, the GFP response relative to DMSO in test [2] was 125% (inactive); in test [2] (setting [8]), 127%; in test [2] (setting [9]), 126%. For the same compound, the GFP response, % of DMSO in test [4] is 98.2% (inactive); in test [5], 112% (inactive); in test [5] (setting [6]), 114%; in test [5] (setting [7]), 109%.
For the compound `CCOC(=O)C1(CCCc2ccccc2)CCN(C(=O)c2cc(C)nn2CC)CC1`, the GFP response vs DMSO was 99.3% (inactive) in test [1], 99.8% in test [1] (setting [6]), 99.8% in test [1] (setting [7]) and 97.5% (inactive) in test [3]. For the same compound, the GFP response relative to DMSO in test [2] is 98.8% (inactive); in test [2] (setting [8]) it was 102%; in test [2] (setting [9]), 98.5%. In addition, the GFP response, % of DMSO is 99.3% (inactive) in test [4], 102% (inactive) in test [5], 104% in test [5] (setting [6]) and 101% in test [5] (setting [7]).
In the case of `CCC(C)(C)n1nnnc1C(c1ccc(O)c(OC)c1)N1CCc2ccccc2C1` (configuration not stated), the GFP response vs DMSO in test [1] is 100% (inactive); in test [1] (setting [6]), 99.6%; in test [1] (setting [7]), 97.6%; in test [3], 99.5% (inactive). Also, the GFP response relative to DMSO in test [2] was 117% (inactive); in test [2] (setting [8]), 99.3%; in test [2] (setting [9]), 117%. The GFP response, % of DMSO is 117% (inactive) in test [4], 108% (inactive) in test [5], 108% in test [5] (setting [6]) and 105% in test [5] (setting [7]).
As for `O=[N+]([O-])c1cc(F)c2cccnc2c1O`, the GFP response vs DMSO in test [1] was 98.7% (inactive); in test [1] (setting [6]), 93.3%; in test [1] (setting [7]), 96.7%; in test [3], 126% (inactive). The GFP response relative to DMSO in test [2] was 219% (active); in test [2] (setting [8]), 176%; in test [2] (setting [9]), 204%. For the same compound, the GFP response, % of DMSO in test [4] is 125% (inactive); in test [5], 107% (inactive); in test [5] (setting [6]), 101%; in test [5] (setting [7]), 104%.
Take `COc1cccc(CC(=O)OC(C)C(=O)Nc2ncc(Cl)cc2Cl)c1` (configuration not stated): the GFP response vs DMSO in test [1] is 101% (inactive); in test [1] (setting [6]), 99.8%; in test [1] (setting [7]) it was 101%; in test [3] it was 102% (inactive). Moreover, the GFP response relative to DMSO in test [2] is 96.2% (inactive); in test [2] (setting [8]) it was 97.2%; in test [2] (setting [9]) it was 97.2%. Also, the GFP response, % of DMSO in test [4] was 91.1% (inactive); in test [5], 97.8% (inactive); in test [5] (setting [6]) it was 98.1%; in test [5] (setting [7]), 95.5%.
As to `COc1ccc([N+](=O)[O-])c(S(=O)(=O)c2ccccc2)n1`, the GFP response vs DMSO was 93.7% (inactive) in test [1], 95.8% in test [1] (setting [6]), 90.8% in test [1] (setting [7]) and 112% (inactive) in test [3]. For the same compound, the GFP response relative to DMSO in test [2] was 195% (active); in test [2] (setting [8]) it was 170%; in test [2] (setting [9]) it was 204%. Further, the GFP response, % of DMSO in test [4] is 113% (inactive); in test [5], 86% (inactive); in test [5] (setting [6]), 96.8%; in test [5] (setting [7]), 75.8%.
For the compound `Cc1ccccc1N1C(=O)C(Cl)=C(N2CCN(c3ccccc3)CC2)C1=O`, the GFP response vs DMSO in test [1] is 100% (inactive); in test [1] (setting [6]), 98.7%; in test [1] (setting [7]), 100%; in test [3] it was 100% (inactive). The values for the GFP response relative to DMSO in test [2], in test [2] (setting [8]) and in test [2] (setting [9]) were 101% (inactive), 102% and 102%, respectively. Also, the GFP response, % of DMSO in test [4] was 93% (inactive); in test [5] it was 95.2% (inactive); in test [5] (setting [6]) it was 94.8%; in test [5] (setting [7]) it was 94.4%.
Turning to `CCCN(Cc1nnc(-c2ccccc2Cl)o1)C(=O)c1cc([N+](=O)[O-])cc([N+](=O)[O-])c1`, the GFP response vs DMSO in test [1] is 97.3% (inactive); in test [1] (setting [6]) it was 98.4%; in test [1] (setting [7]), 96.1%; in test [3] it was 101% (inactive). Besides, the GFP response relative to DMSO in test [2] was 97.7% (inactive); in test [2] (setting [8]), 96%; in test [2] (setting [9]) it was 98.4%. Besides, the GFP response, % of DMSO in test [4] is 98.6% (inactive); in test [5], 94.4% (inactive); in test [5] (setting [6]), 94%; in test [5] (setting [7]), 94.9%.
For `COc1ccc(N2CCN(C(=O)c3ccc(C)cc3Cl)CC2)cc1`, the GFP response vs DMSO in test [1] was 101% (inactive); in test [1] (setting [6]), 98.1%; in test [1] (setting [7]), 102%; in test [3], 104% (inactive). Further, the GFP response relative to DMSO in test [2] is 97.4% (inactive); in test [2] (setting [8]), 98.7%; in test [2] (setting [9]), 99.3%. The GFP response, % of DMSO is 95.9% (inactive) in test [4], 92.6% (inactive) in test [5], 93.2% in test [5] (setting [6]) and 92.3% in test [5] (setting [7]).
For `O=C(Nc1nc2ccc(F)cc2s1)c1ccccn1`, the GFP response vs DMSO in test [1] is 102% (inactive); in test [1] (setting [6]), 102%; in test [1] (setting [7]) it was 99.3%; in test [3] it was 116% (inactive). Further, the figures for the GFP response relative to DMSO in test [2], in test [2] (setting [8]) and in test [2] (setting [9]) were 185% (active), 156% and 193%, respectively. For the same compound, the GFP response, % of DMSO in test [4] was 107% (inactive); in test [5] it was 99.7% (inactive); in test [5] (setting [6]), 105%; in test [5] (setting [7]), 92.8%.
Take `O=C(Nc1cccc(C(F)(F)F)c1)Oc1ccc(Cl)c2cccnc12`: the GFP response vs DMSO was 98% (inactive) in test [1], 97.6% in test [1] (setting [6]), 98.2% in test [1] (setting [7]) and 103% (inactive) in test [3]. Also, the GFP response relative to DMSO in test [2] was 110% (inactive); in test [2] (setting [8]), 108%; in test [2] (setting [9]), 111%. Also, the GFP response, % of DMSO in test [4] was 99.3% (inactive); in test [5], 108% (inactive); in test [5] (setting [6]), 110%; in test [5] (setting [7]), 107%.
For the compound `O=C(O)CCc1ccc(-c2ccc(Cl)cc2)o1`, the GFP response vs DMSO was 99% (inactive) in test [1], 91.7% in test [1] (setting [6]), 97.2% in test [1] (setting [7]) and 99% (inactive) in test [3]. Moreover, the figures for the GFP response relative to DMSO in test [2], in test [2] (setting [8]) and in test [2] (setting [9]) were 138% (inactive), 128% and 140%, respectively. For the same compound, the GFP response, % of DMSO in test [4] is 85.4% (inactive); in test [5], 94.4% (inactive); in test [5] (setting [6]), 88.4%; in test [5] (setting [7]), 94.4%.
Take `Cc1ccc(NC(=O)ON=C2CCCC2)cc1`: the GFP response vs DMSO in test [1] was 101% (inactive); in test [1] (setting [6]) it was 104%; in test [1] (setting [7]), 93.5%; in test [3] it was 109% (inactive). Further, the GFP response relative to DMSO in test [2] is 122% (inactive); in test [2] (setting [8]) it was 115%; in test [2] (setting [9]) it was 121%. The GFP response, % of DMSO was 68.9% (inactive) in test [4], 167% (active) in test [5], 150% in test [5] (setting [6]) and 167% in test [5] (setting [7]).
As to `CCc1ccc(OCC(=O)NNC(=S)NC(=O)C2CC2)c(Br)c1`, the GFP response vs DMSO in test [1] was 82.8% (inactive); in test [1] (setting [6]) it was 97.6%; in test [1] (setting [7]), 70.1%; in test [3], 126% (inactive). Further, the GFP response relative to DMSO is 204% (active) in test [2], 164% in test [2] (setting [8]) and 203% in test [2] (setting [9]). Besides, the GFP response, % of DMSO in test [4] was 90.5% (inactive); in test [5] it was 115% (inactive); in test [5] (setting [6]) it was 110%; in test [5] (setting [7]) it was 105%.
As to `Cc1sc(NC(=O)c2cccs2)nc1-c1ccccc1`, the GFP response vs DMSO was 106% (inactive) in test [1], 95.7% in test [1] (setting [6]), 105% in test [1] (setting [7]) and 109% (inactive) in test [3]. For the same compound, the GFP response relative to DMSO in test [2] was 110% (inactive); in test [2] (setting [8]), 106%; in test [2] (setting [9]), 112%. The GFP response, % of DMSO was 97.5% (inactive) in test [4], 95.9% (inactive) in test [5], 93.8% in test [5] (setting [6]) and 95.6% in test [5] (setting [7]).
In the case of `Cc1ccc(/C=c2\sc3nc(-c4cccs4)nn3c2=O)o1`, the GFP response vs DMSO was 98.6% (inactive) in test [1], 95.9% in test [1] (setting [6]), 95.4% in test [1] (setting [7]) and 163% (inactive) in test [3]. For the same compound, the GFP response relative to DMSO in test [2] is 128% (inactive); in test [2] (setting [8]), 117%; in test [2] (setting [9]), 131%. The GFP response, % of DMSO in test [4] was 95.4% (inactive); in test [5] it was 104% (inactive); in test [5] (setting [6]), 101%; in test [5] (setting [7]), 104%.
As to `CCC(=O)c1ccc(N2CCN(C(=O)c3ccc(Br)cc3)CC2)c(F)c1`, the GFP response vs DMSO was 97.6% (inactive) in test [1], 97.6% in test [1] (setting [6]), 94.4% in test [1] (setting [7]) and 101% (inactive) in test [3]. The GFP response relative to DMSO in test [2] was 115% (inactive); in test [2] (setting [8]) it was 117%; in test [2] (setting [9]), 112%. The GFP response, % of DMSO is 96.1% (inactive) in test [4], 95.9% (inactive) in test [5], 97.4% in test [5] (setting [6]) and 93.2% in test [5] (setting [7]).
